Assay outcomes from PubChem.
The full list was thinned out, with hits kept by preference.
CHOP UPR activ = activators of apoptotic arm of unfolded protein response (CHOP); CHO-CHOP luciferase reporter, UPR activation, luminescence; percent of tunicamycin response over DMSO baseline; activation, % at 10 µM; actives 0.34% (n = 330,000); AID 449763;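 active = at 10 µM dose, activation of 40% or more, normalized to positive control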;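 also: 100% = tunicamycin at 10 µg/mL and 0% = DMSO alone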
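Dosing – one dose, 10 µM in 0.5% DMSO · System – CHO-CHOP cells, stable luciferase reporter of PERK-eIF2a-CHOP signalling · Input – 500 cells/well · Control set – tunicamycin 10 µg/mL final as positive, DMSO-only wells as negative · Timing – 6 h compound treatment, 37 °C · Measure – % activation vs tunicamycin · Technique – luminescence read with Steady-Glo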
XBP1 UPR activ = activators of adaptive arm of unfolded protein response (XBP1) | CHO-XBP1 luciferase reporter, IRE1-XBP1 UPR activation, luminescence; percent of tunicamycin response, DMSO as zero | activation, % at 20 µM | actives 0.33% (n = 330,000) | AID 463104;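 active = versus positive control, 20 µM dose yields 30% or more activation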;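 also: 100% = tunicamycin at 10 µg/mL and 0% = DMSO only wells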
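Material – CHO cell line with stable XBP1 luciferase reporter · Buffer or medium – F12 plus 10% FBS · Compound – single point, 20 µM final compound, 1% DMSO · Schedule – 16-18 h cell attachment at 37 °C, then 6 h compound exposure · Signal – Steady-Glo luminescence read · Benchmarks – high control tunicamycin 10 µg/mL final, low control DMSO vehicle only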
Jurkat NFkB inh = inhibitors of the PMA/ionomycin-induced NF-kB reporter in Jurkat cells | PMA/ionomycin-induced NF-kB luciferase reporter, luminescence | inhibition, % at 4 µM | actives 0.53% (n = 330,000); in the data active = inhibition above about 50%
697 NFkB inh = inhibitors of the PMA/ionomycin-induced NF-kB reporter in 697 B cells; 697 B-cell NF-kB luciferase reporter, 16 h; inhibition, % at 4 µM; actives 0.33% (n = 330,000); in the data active = inhibition above about 35%
CHOP inh = blocks CHOP induction under ER stress. CHO-K1 CHOP-promoter luciferase, tunicamycin-induced, 15-18 h. inhibition, % at 10 µM. actives 3.8% (n = 220,000);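 active = compounds that reduced the stress-induced luciferase reporter signal by more than about 70% of percent inhibition, limit read from the data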;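 also: 0% = tunicamycin plus vehicle and 100% = wells without tunicamycin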
* = called active by the depositor; / = not tested or not shown.

SMILES | CHOP UPR activ | XBP1 UPR activ | Jurkat NFkB inh | 697 NFkB inh | CHOP inh
CCOc1ccc(NS(=O)(=O)c2ccc(C(=O)N(C)CC(=O)Nc3ccc(C)cc3)cc2)cc1 | -1 | -3 | 2 | -7 | /
Cc1ccc(C(=O)N2CCN(c3ncccn3)CC2)c(C)c1 | 4 | -1 | -4 | -4 | /
CCCCC1CCC(C(=O)NCc2ccc3c(c2)OCO3)CC1 (centres undefined) | -1 | -1 | 8 | 14 | 83*
Cc1cccc(N2CCN(C(=O)C3CCN(S(=O)(=O)c4cccc5nsnc45)CC3)CC2C)c1 (centres undefined) | 6 | 1 | -9 | -12 | 83*
Cc1noc(C)c1C(=O)OCC(=O)Nc1ncc(Cl)c(C)c1Cl | -1 | -1 | -15 | -1 | /
CN(CC(=O)Nc1ccccc1Cl)C(=O)c1ccc(-c2cccc(C(F)(F)F)c2)o1 | 1 | 1 | 0 | 4 | /
O=C(Nc1ccc(S(=O)(=O)NCc2ccccc2)cc1)Nc1ccc2c(c1)OCO2 | 2 | 0 | -26 | -29 | 84*
CCOC(=O)C1=C(N)N2C(=O)C(C)SC2=C(C(=O)OCC)C1c1ccccc1 (centres undefined) | -2 | -3 | 5 | 11 | 22
O=C(Nc1cccc(Cl)c1)Nc1nnc(-c2ccncc2)s1 | 3 | -1 | 9 | -107 | 92*
CCCCCc1ccc(-c2ccc(/C=C/C(=O)O)cc2)nc1 | 2 | 2 | -6 | -85 | 31
COc1ccc2[nH]cc(C(=O)CN3CC(C)CC(C)C3)c2c1 (centres undefined) | 0 | 0 | -13 | 5 | /
CCc1ccc2[nH]c(=O)c(CN(Cc3ccccc3)C(=O)Nc3ccccc3OC)cc2c1 | 1 | 5 | -2 | -88 | 73*
Cn1nc(C(=O)Nc2cccc(S(=O)(=O)N3CCCCC3)c2)c2ccccc2c1=O | 2 | 2 | 22 | 12 | /
CC1(C)N=C(SCC(=O)Nc2ccc(Cl)cc2)C(c2ccccc2)=N1 | 0 | 1 | -20 | -4 | 78*
COCCN1C(=O)c2cc(C(=O)Nc3cccc(F)c3)ccc2C1Nc1cccc(F)c1 (centres undefined) | 1 | 1 | 3 | 5 | 90*
C=CCn1c(SCCCc2ccccc2)nc2c1c(=O)[nH]c(=O)n2C | 0 | 9 | 3 | -36 | 77*
CCOC(=O)C1=C(C)NC(=S)NC1c1ccc(-c2cccc(Cl)c2C)o1 (centres undefined) | -5 | -3 | 6 | -1 | 75*
Brc1ccc2c(c1)OCCOCCOc1cc(Br)ccc1OCCOCCOCCO2 | 7 | 0 | 1 | -20 | 83*
N#CCCN(C(=O)COC(=O)C1CCN(S(=O)(=O)c2ccc3c(c2)OCCO3)CC1)c1ccccc1 | 1 | -1 | 13 | 19 | /
CCOC(=O)c1ccccc1NC(=O)COC(=O)CN1C(=O)NC2(CCCC2)C1=O | 0 | -3 | -5 | -4 | /
CC(=O)Nc1ccc(-c2cn3cc(C)ccc3n2)cc1 | 1 | 1 | -73 | -106 | 17
CCOc1ccc(NC(=O)Cn2nnc3c(cnn3-c3ccc(F)cc3)c2=O)cc1 | 0 | 2 | 5 | -4 | 72*
CCOc1ccc(Cn2nnc(C(=O)Nc3cc(C)cc(C)c3)c2N)cc1 | 1 | 0 | 16 | 1 | 75*
CCCCCCCCOC(=O)c1c(CSC(=N)N)n(C)c2cc(Br)c(OC(C)=O)cc12 | 0 | -8 | 15 | -8 | 100*
O=C(NCCc1ccccc1)c1ccc2c(c1)S(=O)(=O)N=C1CCCCCN12 | -1 | 1 | -17 | 4 | /
SMILES | CHOP UPR activ | XBP1 UPR activ | Jurkat NFkB inh | 697 NFkB inh | CHOP inh
Cn1c(=O)oc2cc(S(=O)(=O)N3CCC(C(=O)NCc4cccs4)CC3)ccc21 | -1 | -2 | 9 | 7 | 75*
O=C(Cn1nc(-c2ccccc2)ccc1=O)Nc1ccc(NC(=O)c2ccccn2)cc1 | 22 | 28 | -2 | -8 | 94*
O=C(O)c1ccc(N/N=C/c2ccncc2)cc1 | 0 | -4 | -9 | -43 | /
C/C(=N/NC(=O)c1cc(-c2ccccc2)nc2c(Cl)cccc12)c1cccnc1 | -1 | 2 | -11 | -25 | /
CCOc1ccc(NS(=O)(=O)c2ccc3[nH]c(=O)[nH]c3c2)cc1 | -2 | -2 | 1 | 11 | /
COc1ccc(/C=N/NC(=O)c2csc(-n3nc(C)cc3C(F)(F)F)n2)cc1 | -3 | 1 | 4 | 10 | 79*
C=C(C)c1cccc(C(C)(C)NC(=O)Nc2cc(C)ccn2)c1 | 4 | 0 | 0 | -31 | 92*
COc1ccc(/C=C/C(=O)Nc2sc3c(c2C(=O)NCc2cccnc2)CCCC3)cc1 | 2 | 5 | -25 | 7 | 81*
Cc1cccc(NC(=O)CSc2nc3ccccc3c(=O)n2C)c1 | 0 | -1 | 12 | -52 | /
CN(C)c1ccc(NC(=O)Nc2cccc3ccccc23)cc1 | 5 | -2 | -30 | 15 | 86*
CCOC(=O)C1=CC[C@@H](c2cc3cc(OC)ccc3n2C)N(S(=O)(=O)c2ccc(C)cc2)[C@H]1C(=O)OCC | 0 | 0 | -2 | -41 | /
Cc1cc(C)cc(NC(=O)CCn2c(=O)c3cccn3c3ccccc32)c1 | 0 | -1 | 43 | -27 | /
Cc1ccc(C)c(OCC(=O)Nc2nc3ccc([N+](=O)[O-])cc3s2)c1C | -1 | 1 | 15 | -6 | 80*
C=C(C)C1CCC2(C(=O)O)CCC3(C)C(CCC4C5(C)C(C=O)C(O)C(C)(C)C5CCC43C)C12 (centres undefined) | 0 | 2 | 2 | -6 | 85*
Cc1cc(C)cc(OCC(=O)OC/C(O)=C(\C#N)c2nc3ccccc3[nH]2)c1 | 3 | -3 | 35 | 6 | 79*
NS(=O)(=O)c1ccc(CCNc2ncnc3c2c(-c2ccccc2)cn3-c2ccc(F)cc2)cc1 | -1 | 1 | 24 | 22 | 75*
Cc1ccc(Sc2ncccc2C(=O)NCc2cc([N+](=O)[O-])ccc2O)cc1C | -1 | -3 | 1 | 5 | /
Cc1[nH]c2ccccc2c1SCc1ccccc1 | 2 | 4 | 5 | 9 | 83*
CCN(Cc1ccccc1)C(=O)CCc1nc(-c2ccc(C)cc2)no1 | 1 | -1 | -9 | 6 | 71*
CC1CC(NS(=O)(=O)c2cc3c4c(c2)CCN4C(=O)CC3)CC(C)(C)C1 (centres undefined) | 0 | -1 | -7 | -7 | /
CC(C)C(NS(=O)(=O)c1ccc2c(c1)C(C)(C)C(=O)N2C)C(=O)NCc1ccccc1Cl (centres undefined) | 0 | -1 | 1 | 14 | /
O=C(NCCS(=O)(=O)N1CCN(Cc2ccccc2)CC1)c1ccc(F)cc1 | 11 | 0 | -9 | 8 | /
CCOC(=O)C(CCCOc1ccc(C)cc1)C(=O)OCC | -1 | 0 | -12 | 3 | 95*
Cc1ccc(-c2cc(-c3cccc(F)c3)n[nH]2)c(O)c1 | 2 | 3 | -141 | -224 | -59
CN(C)c1nn(C(=O)Nc2cccc(C(F)(F)F)c2)cc1-c1ccccc1 | -1 | -1 | -5 | 13 | 90*
COc1ccccc1N1CCN(C(=S)Nc2ccccc2)CC1 | 0 | -3 | -18 | -24 | /
